SUMO1 PPI mod = modulators of human SUMO1-mediated protein-protein interactions; SUMO1 binding to a labelled peptide, TR-FRET, 1 h; hit rate 0.33% among 360,000; P63165; inhibition, % at 20 µM; in the data active means inhibition above about 37%
Target sequence (P63165 whole entry, looked up): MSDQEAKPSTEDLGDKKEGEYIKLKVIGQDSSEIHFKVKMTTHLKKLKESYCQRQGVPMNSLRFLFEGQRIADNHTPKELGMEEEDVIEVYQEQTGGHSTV
Scp-1 inhibitor = inhibitors of human Scp-1 phosphatase; hit rate 0.88% among 340,000; inhibition, % at 20 µM; Q9GZU7; AID 493091; Recombinant Scp1, phosphopeptide, malachite green phosphate absorbance;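 active means inhibition above about 50% at 20 µM, limit read from the data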;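 further: plate controls were DMSO wells with enzyme for no effect and wells lacking enzyme for full effect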
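Material: truncated SCP-1 phosphatase (76-261aa) / Buffer or medium: 50 mM Tris acetate pH 5.5, 0.005% Tween-20, 10 mM MgCl2 / Compound dosing: one concentration, 20 µM, with 1.0% DMSO / Incubation: 45 min room-temperature reaction, 5 min colour, 30 min stabiliser / Detection: colorimetric free-phosphate detection, absorbance 630 nm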
STEP inh = blocks human striatal-enriched tyrosine phosphatase; P54829; recombinant STEP, OMFP fluorogenic substrate, fluorescence; inhibition, % at 20 µM; hit rate 0.25% among 360,000; AID 588621;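 active means inhibition at 20 µM, scaled per plate between control wells, above about 37%, limit read from the data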;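 further: 0% = DMSO with enzyme and substrate and 100% = substrate only without enzyme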
Target sequence (P54829 whole entry, looked up): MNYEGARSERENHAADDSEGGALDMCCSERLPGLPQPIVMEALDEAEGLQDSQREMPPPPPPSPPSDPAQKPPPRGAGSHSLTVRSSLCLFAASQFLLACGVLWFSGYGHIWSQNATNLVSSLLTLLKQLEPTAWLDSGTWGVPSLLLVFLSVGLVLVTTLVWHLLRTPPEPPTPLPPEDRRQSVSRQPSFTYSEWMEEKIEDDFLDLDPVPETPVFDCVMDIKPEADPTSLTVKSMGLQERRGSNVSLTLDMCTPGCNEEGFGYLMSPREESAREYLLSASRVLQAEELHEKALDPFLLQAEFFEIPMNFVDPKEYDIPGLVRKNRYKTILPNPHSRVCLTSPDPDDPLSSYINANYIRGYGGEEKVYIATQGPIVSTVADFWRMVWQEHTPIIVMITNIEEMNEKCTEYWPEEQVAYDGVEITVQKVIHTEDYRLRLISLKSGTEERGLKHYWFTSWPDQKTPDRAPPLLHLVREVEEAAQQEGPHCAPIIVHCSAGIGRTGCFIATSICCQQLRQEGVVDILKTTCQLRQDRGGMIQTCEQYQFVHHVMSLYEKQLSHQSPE
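Assay system: isolated STEP enzyme / Timing: 20 min at room temperature, dark / Doses: 20 µM, 1% DMSO / Technique: fluorescence intensity, excitation 480 nm, emission 540 nm / Reagent: fluorogenic phosphatase substrate OMFP at 25 µM final / Measure: percent inhibition scaled to no-enzyme and uninhibited-enzyme controls, plate-pattern corrected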
LMPTP block = blocks human LMPTP phosphatase; P24666; recombinant LMPTP-A, OMFP fluorogenic substrate, fluorescence intensity; inhibition, % at 20 µM; hit rate 0.22% among 360,000;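 active means compounds that cut the enzyme signal by at least half of the control window in the single-dose screen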;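 further: plate controls were DMSO wells with enzyme plus substrate for no effect and substrate without enzyme for full effect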
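Test system: LMPTP-A, protein tyrosine phosphatase of low molecular weight; Input: 0.625 nM enzyme; Incubation: 50 min dark incubation at room temperature; Signal: endpoint fluorescence intensity from OMFP dephosphorylation; Read-out basis: % inhibition versus control wells.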
DNMT1 inh = blocks human DNA methyltransferase DNMT1 | DNMT1 molecular beacon, Hinp1I cleavage, fluorescence | hit rate 0.83% among 360,000 | inhibition (reported as % activation of signal), % at 10 µM; in the data active means inhibition above about 50%
Scp1 confirm = confirmation of human Scp-1 phosphatase inhibitors; shares compounds with Scp-1 inhibitor; recombinant SCP-1 catalytic domain, phosphate release, malachite green absorbance; inhibition, % at 20 µM; hit rate 61% among 2,500; AID 540281;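 further: plate controls were DMSO with enzyme for no effect and buffer wells lacking enzyme for full effect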
MG interference = counter-screen for Scp-1 inhibitors: colorimetric interference. shares compounds with Scp-1 inhibitor. Colorimetric interference counterscreen, malachite green absorbance 630 nm. apparent inhibition (interference), % at 20 µM. 2,500 tested, under 10 active. AID 540313;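 further: compounds added after enzyme reaction finished so only phosphate colour detection is probed; plate controls were DMSO wells with completed Scp-1 reaction for no effect and substrate wells lacking enzyme for full effect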
Scp-1 Tm shift = Scp-1 (human) binding by thermal shift | thermal shift relative to vanadate control, % at 40 µM | shares compounds with Scp-1 inhibitor | hit rate 25% among 1,500 | AID 540329 | Recombinant SCP1, Sypro Orange thermal shift Tm;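 active means substances whose mean melting-temperature shift, as a percentage of the reference inhibitor's shift, reaches about 5.3%, limit read from the data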;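 further: 0% = Tm of DMSO wells and 100% = Tm with sodium orthovanadate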
Numbers without * were called inactive. Most compounds without a hit are left out; they make up all but 1.8% or so of the library.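 How the source made its calls, unless noted: active means inhibition of at least 30% at 20 µM; inactive means the rest.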

Cc1cccn2c(=O)c3cc(C(=O)NC4CCCC4)n(C)c3nc12 was read as SUMO1 PPI mod -19, Scp-1 inhibitor 68*, STEP inh -1, LMPTP block 1, DNMT1 inh -3, Scp1 confirm -12 and MG interference -11.
For O=C(CSc1n[nH]c(-c2ccncc2)n1)Nc1ccc(Cl)c(Cl)c1 the results were SUMO1 PPI mod 11, Scp-1 inhibitor 52*, STEP inh -6, LMPTP block -2, DNMT1 inh -2, Scp1 confirm -15 and MG interference -14.
Cc1nc(NC(=O)COC(=O)C2CC2C)c(Cl)cc1Cl (configuration not stated) was read as SUMO1 PPI mod 7, Scp-1 inhibitor 51*, STEP inh 0, LMPTP block 0, DNMT1 inh 2, Scp1 confirm -3 and MG interference -16.
For CCOc1cccc(/C=N/NC(=O)C2CCCC2)c1O the results were SUMO1 PPI mod -3, Scp-1 inhibitor -7, STEP inh 4, LMPTP block 0 and DNMT1 inh -1.
For O=C(O)C1CCCCC1C(=O)Nc1cccc(Br)c1 (configuration not stated) the results were SUMO1 PPI mod 12, Scp-1 inhibitor 84*, STEP inh 98*, LMPTP block 61*, DNMT1 inh 103*, Scp1 confirm 63*, MG interference -14 and Scp-1 Tm shift -25.
Screening CCOC(=O)N1CCC(NC(=O)c2cccc3c2C(=O)N(c2ccc(OC)cc2)C3)CC1 returned SUMO1 PPI mod 8, Scp-1 inhibitor 52*, STEP inh 4, LMPTP block 3, DNMT1 inh 30, Scp1 confirm 49*, MG interference -10 and Scp-1 Tm shift 3.
`CC(NC(=O)c1c(N)[nH]c(C(=O)c2ccccc2)c1-c1ccccc1Br)c1cccc2ccccc12` (configuration not stated) gave SUMO1 PPI mod 4 and LMPTP block 1.
`O=C1CC2CCCN2C=C1I` (configuration not stated) gave SUMO1 PPI mod -30, Scp-1 inhibitor 97*, STEP inh -3, LMPTP block -3, DNMT1 inh 0, Scp1 confirm 87*, MG interference -11 and Scp-1 Tm shift -23.
For Cc1ccc(C(=O)Nc2nc(C(N)C(C)C)cs2)cc1 (configuration not stated) the results were SUMO1 PPI mod 9, STEP inh 4, LMPTP block -1 and DNMT1 inh 5.
For CCc1nnc(NC(=O)CSC(=S)N2CCOCC2)s1 the results were SUMO1 PPI mod 5, Scp-1 inhibitor 67*, STEP inh 3, LMPTP block -1, DNMT1 inh 1, Scp1 confirm -8 and MG interference -10.
Screening CSc1ccc(CN2CCC(C)(Oc3cccc(F)c3)C2)cc1 (configuration not stated) returned SUMO1 PPI mod 0, STEP inh 1, LMPTP block -2 and DNMT1 inh 5.
For O=C(COc1ccc(Cl)cc1Cl)Nc1cccc(-c2ccc(N3CCOCC3)nn2)c1 the results were SUMO1 PPI mod -9, Scp-1 inhibitor 2, STEP inh 0, LMPTP block -1 and DNMT1 inh 7.
CN(Cc1cccc(F)c1)C(=O)Cc1ccc(S(=O)(=O)N2CCOCC2)s1 was read as SUMO1 PPI mod 1, Scp-1 inhibitor -8, STEP inh 0, LMPTP block -8 and DNMT1 inh -2.
CC(=O)Cc1nsc(NC(=O)c2ccc(-c3ccc(Cl)cc3Cl)o2)n1 was read as SUMO1 PPI mod -8, Scp-1 inhibitor -9, STEP inh -2, LMPTP block 2 and DNMT1 inh -6.
Cc1sc2ncnc(N[C@@H](CCC(=O)O)C(=O)O)c2c1C was read as SUMO1 PPI mod 4, Scp-1 inhibitor 1, STEP inh -1, LMPTP block -3 and DNMT1 inh 1.
COc1ccc(CNC(=O)C[C@H]2C[C@H](C(=O)N3CCCCC3)[C@@]3(CCc4ccccc4)c4[nH]c5ccc(Cl)cc5c4CCN3C2=O)cc1OC was read as SUMO1 PPI mod -4, Scp-1 inhibitor 0, STEP inh 1, LMPTP block 6 and DNMT1 inh -24.
`O=C(Nc1cccc(NC(=O)c2cccs2)c1)c1ccc(Br)o1` gave SUMO1 PPI mod 4, Scp-1 inhibitor -6, STEP inh 1, LMPTP block 0 and DNMT1 inh -1.
Screening O=C(NCCN1CCCCC1)Nc1ccc(F)cc1F returned SUMO1 PPI mod 3, Scp-1 inhibitor -3, STEP inh -1, LMPTP block -2 and DNMT1 inh 2.
`CCOC(=O)N(O)c1ccc(C=Cc2ccccc2)cc1` gave SUMO1 PPI mod -7, Scp-1 inhibitor 59*, STEP inh 2, LMPTP block 5, DNMT1 inh 10, Scp1 confirm 50*, MG interference -8 and Scp-1 Tm shift -18.
Screening CC1=C(C(=O)N(C(C)C)C(C)C)CC(CC(=O)NCc2cccc3ccccc23)C(=O)N1Cc1ccc(F)cc1 (configuration not stated) returned SUMO1 PPI mod 3, STEP inh 1, LMPTP block 3 and DNMT1 inh -53.
Screening O=C(Nc1cccc([N+](=O)[O-])c1)Nc1cccc([N+](=O)[O-])c1 returned SUMO1 PPI mod -12, Scp-1 inhibitor 69*, STEP inh 3, LMPTP block 10, DNMT1 inh 6, Scp1 confirm 66*, MG interference -21 and Scp-1 Tm shift 17*.
`CCCCn1nnnc1C(c1ccccc1)N1CCN(c2ccccn2)CC1` (configuration not stated) gave SUMO1 PPI mod 3 and LMPTP block -1.
Screening Cc1cccc(CNS(=O)(=O)c2csc(C(N)=O)c2)c1 returned SUMO1 PPI mod 8, Scp-1 inhibitor -11, STEP inh -5, LMPTP block -2, DNMT1 inh 1, Scp1 confirm -9 and MG interference -12.
